Assay results from different studies.
Protocols differ between the studies behind these lines.
Target: Tyrosine-protein kinase SYK (SYK, Homo sapiens, UniProt P43405)

With `O=C(CSc1nc2nccnc2c(=O)n1CCc1ccccc1)Nc1nccs1` the inhibition was 7% (enzyme activity, inhibitor; 10 µM).
`Nc1nc(NC2CCCCC2)sc1C(=O)c1ccccc1` has a remaining activity of 91% (enzyme activity, inhibitor; 10 µM).
With `O=C(N1CCS(=O)(=O)CC1)N1C[C@H](c2ccc(OC(F)(F)F)cc2)C[C@H](c2nc(C3CC3)no2)C1` the remaining binding was 100% (cell-free assay, competition with immobilised ligand; 1 µM).
`Cn1c(=O)n(-c2ccc(C(C)(C)C#N)cc2)c2c3cc(-c4cnc5ccccc5c4)ccc3ncc21` gave a remaining activity of 72% (enzyme activity, inhibitor; 10 µM).
`CC(C)(C)c1nc(-c2cccc(NS(=O)(=O)c3c(F)cccc3F)c2F)c(-c2ccnc(N)n2)s1` has a remaining activity of 111% (enzyme activity, inhibitor, radiometric; 1 µM).
The remaining activity of `FC(F)c1nc2ccccc2n1-c1nc(N2CCOCC2)nc(N2CCOCC2)n1` is reported as 85% (enzyme activity, inhibitor; 10 µM).
With `CC(C)CC(=O)N1CCc2nc(-c3ccc(Br)cc3)nc(N(C)Cc3ccccc3)c2C1` the remaining binding was 100% (cell-free assay, competition with immobilised ligand; 0.1 µM).
`c1nc2c(Nc3ccc4c(c3)OCCO4)nc(Nc3ccc4c(c3)OCCO4)nc2[nH]1` gave an activity vs control of 2% (enzyme activity, inhibitor; 10 µM).
The remaining activity of `CC(C)(C)C(=O)c1sc(NC2CCCCC2)nc1N` is reported as 111% (enzyme activity, inhibitor; 10 µM).
The remaining activity of `O=C(Nc1cnn(-c2csc(C(=O)NC3COC3)c2)c1)Nc1ccccc1Cl` is reported as 101% (enzyme activity, inhibitor; 5 µM).
The remaining signal of `COc1cc2c(Nc3ccc(Br)cc3F)ncnc2cc1OCC1CCN(C)CC1` is reported as 101% (cell-free assay; 0.5 µM).
The inhibition of `Cc1ccc(Nc2nccc(N(C)c3ccc4c(C)n(C)nc4c3)n2)cc1S(N)(=O)=O` is reported as 88% (enzyme activity, inhibitor; 10 µM).
For `O=C1Nc2ccc(Cl)cc2C1=Cc1cc(Cl)c(O)c(Cl)c1`, the remaining signal was 93.3% (cell-free assay; 0.5 µM).
For `Cc1ccc(C(=O)Nc2ccc(CN3CCN(C)CC3)c(C(F)(F)F)c2)cc1C#Cc1cnc2cccnn12`, the remaining activity was 99% (enzyme activity, inhibitor; 23.5 nM).
For `CNC(=O)c1cc(Oc2ccc(NC(=O)Nc3ccc(Cl)c(C(F)(F)F)c3)cc2)ccn1`, the inhibition was -6% (enzyme activity, inhibitor; 10 µM).
The activity vs control of `COc1cc(/C=C/C(=O)CC(=O)/C=C/c2ccc(O)c(OC)c2)ccc1O` is reported as 92% (enzyme activity, inhibitor; 1 µM).
For `Cc1c(C(=O)O)cc(-c2ccc(C3CCNCC3)cc2)c2ccc(-c3ccc(C(F)(F)F)cc3)cc12`, the remaining binding was 100% (cell-free assay, competition with immobilised ligand; 1 µM).
With `CN(C)C1CCN(CC#Cc2nn(C3CCCC3)c3nc(NCc4ccccc4)ncc23)C1` (centres unmarked) the inhibition was 2% (enzyme activity, inhibitor, FRET; 0.1 µM).
For `Cn1nc(C(=O)NCc2ccc(C(=O)O)cc2)cc1-c1ccc2[nH]ccc2c1`, the remaining binding was 81% (cell-free assay, competition with immobilised ligand; 0.1 µM).
`COc1cc2ncnc(Nc3ccc(Oc4ccccc4)cc3C)c2cc1OC` has an inhibition of 1% (enzyme activity, inhibitor; 1 µM).
`CN(c1ncccc1CNc1nc(Nc2ccc3c(c2)CC(=O)N3)ncc1C(F)(F)F)S(C)(=O)=O` gave an inhibition of 91.7% (enzyme activity, inhibitor; 1 µM).
For `Nc1ncnc2occ(-c3ccc(NC(=O)Nc4cc(C(F)(F)F)ccc4F)cc3)c12`, the remaining signal was 2.4% (cell-free assay, inhibitor; 20 µM).
`C[C@H](c1ccnc(Nc2nc3ccc(-c4cc(N(C)C)ncn4)cc3[nH]2)c1)N1CCN(C(=O)CC(F)(F)F)CC1` gave a remaining binding of 31% (binding, competition with immobilised ligand; 0.1 µM).
`CCCS(=O)(=O)Nc1ccc(F)c(C(=O)c2c[nH]c3ncc(-c4ccc(Cl)cc4)cc23)c1F` has an inhibition of less than 10% (enzyme activity, inhibitor; 1 µM).
`CNc1cccc2cc(C(=O)Nc3ccc(C(=O)O)cc3)c(=O)[nH]c12` gave an inhibition of 4% (enzyme activity, inhibitor; 10 µM).
The activity vs control of `Cc1ccc(C(=O)NCc2ccsc2)cc1C#Cc1cn(C(C)C)c2ncnc(N)c12` is reported as 91% (enzyme activity, inhibitor; 1 µM).
For `Cn1cc(Cl)c2c(Oc3c(F)cc(Nc4cc(Cl)nc(N)n4)cc3F)ccnc21`, the remaining binding was 100% (cell-free assay, competition with immobilised ligand; 0.1 µM).
The activity vs control of `FC(F)(F)Oc1cccc(-c2cnc3ccc(-c4ccncc4)nn23)c1` is reported as 72% (enzyme activity, inhibitor, radiometric; 1 µM).
The remaining binding of `Nc1cnc(N2CCc3cc(S(=O)(=O)Nc4c(F)cc(Cl)cc4F)cc(N4CCCC4=O)c32)nc1` is reported as 100% (cell-free assay, competition with immobilised ligand; 1 µM).
With `COc1cc(Nc2cnc(C#N)c(O[C@H](C)CN(C)C)n2)ncc1-c1cnn(C)c1` the remaining activity was 93% (enzyme activity, inhibitor, radiometric; 1 µM).
The remaining signal of `O=C1NC(=O)c2cc(Nc3ccc(F)cc3)c(Nc3ccc(F)cc3)cc21` is reported as 98.8% (cell-free assay; 0.5 µM).
With `CN(c1ccnc(CNc2nc(Nc3ccc4c(c3)CC(=O)N4)ncc2C(F)(F)F)n1)S(C)(=O)=O` the remaining binding was 5.7% (cell-free assay, competition with immobilised ligand; 1 µM).
